In ChEMBL document CHEMBL2157939 (J Med Chem, 2012):
Calls of active or inactive are those of the source.

Key:
[1] = Apparent permeability across human Caco2 cells at 200 uM by LC/MS analysis; assay type: ADME, cell-based; conditions: Caco-2
Method in brief: (§1)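 Caco-2 monolayers (passages 55−75; DMEM with 10% FBS, 1% L-glutamine, 1% nonessential amino acids, 37 °C, 5% CO2) used for apparent permeability; compound quantified by LC-MS.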

Rattus norvegicus [2] = assay: Antinociceptive activity in Sprague-Dawley rat chronic constriction injury model assessed as paw withdrawal threshold to von Frey filament-induced pain 16 umol/kg, iv administered as bolus injection measured at 15 mins; assay type: functional, organism-based
Method in brief: (§2)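 Male SD rats (160−200 g at purchase) with CCI of left sciatic nerve (four loose silk ligatures, Bennett-Xie) under isoflurane. Single iv bolus doses 0.16 to 16 μmol/kg.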

Plasma = assay: Plasma concentration in Sprague-Dawley rat at 10 umol/kg, po from 30 to 60 mins by LC/MS analysis; assay type: ADME, organism-based; conditions: in vivo, BLD = below limit of detection
Method in brief: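 Male SD rats, 280−310 g, gavaged with 500 μL of […] aqueous solution (10 μmol/kg). Tail-vein blood at 30, 60, 90 min into heparin tubes; plasma protein-precipitated with 3 volumes acetonitrile, supernatant quantified by LC-MS; n = 4.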

[3] = Half life in human plasma at 1 mg/ml by RP-HPLC analysis; assay type: ADME, cell-free
Rattus norvegicus [4] = assay: Antinociceptive activity in Sprague-Dawley rat chronic constriction injury model assessed as reduction in Von Frey filament-induced mechanical allodynia in ipsilateral hind paw at 8 and 16 umol/kg, po up to 2 hrs; assay type: functional, organism-based
Rattus norvegicus [5] = assay: Antinociceptive activity in po dosed Sprague-Dawley rat chronic constriction injury model assessed as reduction in Von Frey filament-induced mechanical allodynia in ipsilateral hind paw; assay type: functional
[6] = Selectivity ratio of Ki for kappa-opioid receptor to Ki for mu-opioid receptor
Method in brief: (§3)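 Competitive displacement scintillation proximity assay on frozen membranes from CHO-K1 cells stably expressing human MOR, DOR or KOR, with wheatgerm agglutinin-coated SPA beads. Labels: MOR [3H]DAMGO, DOR [3H]DPDPE, KOR [3H]diprenorphine. Eight compound concentrations from 10 pM to 1 μM. Three independent experiments, each in triplicate, reported as mean ± SEM. The ratio is each Ki divided by the MOR Ki.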

Rattus norvegicus [7] = assay: Antinociceptive activity in Sprague-Dawley rat chronic constriction model assessed as reduction in Von Frey filament-induced mechanical allodynia in ipsilateral hind paw at 5 umol/kg, iv administered as bolus injection 5 mins post-naloxone coadministration; assay type: functional, organism-based
Method in brief: (§4)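 CCI rats (n = 6) given single sc naloxone hydrochloride 10 mg/kg or vehicle 5 min before single iv bolus of test item.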

Caco-2 [8] = assay: Permeability across human Caco2 cells at 200 µM by LC/MS analysis in presence of lactose; assay type: ADME, cell-based; conditions: caco-2, 200 µM; method in brief: as §1
Rattus norvegicus [9] = assay: Antinociceptive activity in Sprague-Dawley rat chronic constriction model assessed as reduction in Von Frey filament-induced mechanical allodynia in contralateral hind paw at 5 umol/kg, iv administered as bolus injection; assay type: functional, organism-based
Caco-2 [10] = assay: Permeability across human Caco2 cells at 200 µM by LC/MS analysis in presence of glucose; assay type: ADME, cell-based; conditions: caco-2, 200 µM; method in brief: as §1
[11] = Selectivity ratio of Ki for delta-opioid receptor to Ki for mu-opioid receptor; method in brief: as §3
Rattus norvegicus [12] = assay: Antinociceptive activity in Sprague-Dawley rat chronic constriction injury model assessed as reduction in Von Frey filament-induced mechanical allodynia in ipsilateral hind paw at 8 and 16 umol/kg, po at 0.75 to 1 hr; assay type: functional, organism-based
Mu-type opioid receptor [13] = target: T1, Mu-type opioid receptor (Homo sapiens, UniProt P35372); assay: Agonist activity at mu-opioid receptor in human SH-SY5Y cells assessed as inhibition of forskolin-stimulated cAMP accumulation after 30 mins by immunoassay; assay type: functional, cell-based
T1 sequence (P35372 whole entry): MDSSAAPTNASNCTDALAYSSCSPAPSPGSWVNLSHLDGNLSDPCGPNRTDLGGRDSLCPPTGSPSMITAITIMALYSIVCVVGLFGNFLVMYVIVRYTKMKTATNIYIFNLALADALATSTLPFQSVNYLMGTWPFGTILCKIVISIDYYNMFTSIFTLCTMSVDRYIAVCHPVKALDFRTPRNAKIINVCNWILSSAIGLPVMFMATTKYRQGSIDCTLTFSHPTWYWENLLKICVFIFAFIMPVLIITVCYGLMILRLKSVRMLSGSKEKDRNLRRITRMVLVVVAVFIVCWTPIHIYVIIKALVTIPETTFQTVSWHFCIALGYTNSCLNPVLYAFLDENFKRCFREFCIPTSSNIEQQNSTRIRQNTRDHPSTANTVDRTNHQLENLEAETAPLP

Rattus norvegicus [14] = assay: Effect on gastrointestinal motility in fasted Sprague-Dawley rat assessed as gastrointestinal propulsion of charcoal meal at 16 umol/kg, po administered prior to charcoal meal measured after 1 hr ( Rvb = 66.5 3.8% ); assay type: ADME, organism-based; conditions: in vivo
Method in brief: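 Rats 200−250 g fasted ~16 h (water allowed), n = 8 per group, dosed orally just before gavage of 1 mL aqueous 10% activated charcoal/5% gum Arabic. Killed 1 h later (ip pentobarbital, cervical dislocation); small intestine length pylorus to ileocecal junction and farthest charcoal front measured as % propulsion.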

Rattus norvegicus [15] = assay: Antinociceptive activity in iv dosed Sprague-Dawley rat chronic constriction injury model assessed as paw withdrawal threshold to von Frey filament-induced pain administered as bolus injection; assay type: functional; method in brief: as §2
Caco-2 [16] = assay: Permeability across human Caco2 cells at 200 µM by LC/MS analysis in presence of galactose; assay type: ADME, cell-based; conditions: caco-2, 200 µM; method in brief: as §1
Rattus norvegicus [17] = assay: Antinociceptive activity in Sprague-Dawley rat chronic constriction injury model assessed as paw withdrawal threshold to von Frey filament-induced pain at 5 and 16 umol/kg, iv administered as bolus injection measured at 15 mins; assay type: functional, organism-based; method in brief: as §2
Rattus norvegicus [18] = assay: Induction of constipation in fasted Sprague-Dawley rat assessed as inhibition of castor oil-induced diarrhea at 16 umol/kg, po administered 5 mins prior to castor-oil challenge measured up to 8 hrs; assay type: organism-based; conditions: in vivo
Method in brief: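 Drug-naive rats, 200−250 g, fasted ~16 h with water, then 1 h in individual wire-mesh cages without food or water. Oral test item or vehicle; 5 min later 1 mL castor oil by gavage. Diarrhea presence checked hourly to 8 h, scored by fecal boli weight and consistency.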

Rattus norvegicus [19] = assay: Antinociceptive activity in Sprague-Dawley rat chronic constriction injury model assessed as paw withdrawal threshold to von Frey filament-induced pain at 5 and 16 umol/kg, iv administered as bolus injection measured up to 1.5 hrs; assay type: functional, organism-based; method in brief: as §2
[20] = target: Delta-type opioid receptor (Homo sapiens, UniProt P41143); assay: Displacement of [3H]DPDPE from delta-opioid receptor expressed in CHOK1 cells after overnight incubation by scintillation proximity assay; assay type: cell-based, CHO-K1
Delta-type opioid receptor, sequence (P41143 whole entry): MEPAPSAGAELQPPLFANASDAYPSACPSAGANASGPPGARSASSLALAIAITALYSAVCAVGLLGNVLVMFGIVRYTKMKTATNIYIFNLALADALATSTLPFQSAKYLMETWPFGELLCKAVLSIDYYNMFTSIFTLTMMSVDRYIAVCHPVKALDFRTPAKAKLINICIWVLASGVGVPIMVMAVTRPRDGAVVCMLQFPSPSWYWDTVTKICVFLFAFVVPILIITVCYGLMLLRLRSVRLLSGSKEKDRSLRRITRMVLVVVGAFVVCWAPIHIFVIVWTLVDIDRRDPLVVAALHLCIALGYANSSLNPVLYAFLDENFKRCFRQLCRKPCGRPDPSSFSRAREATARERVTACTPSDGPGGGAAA
Method in brief: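 Competitive displacement of [3H]DPDPE from human DOR in membranes of stably transfected CHOK1 cells, WGA-coated SPA beads. Eight concentrations, 10 pM to 1 μM; three independent experiments in triplicate, mean ± SEM.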

Mu-type opioid receptor [21] = target: T1, Mu-type opioid receptor; assay: Displacement of [3H]DAMGO from mu-opioid receptor expressed in CHOK1 cells after overnight incubation by scintillation proximity assay; assay type: cell-based, CHO-K1
Rattus norvegicus [22] = assay: Antinociceptive activity in Sprague-Dawley rat chronic constriction model assessed as reduction in Von Frey filament-induced mechanical allodynia in contralateral hind paw at 8 umol/kg, po; assay type: functional, organism-based
Rattus norvegicus [23] = assay: Antinociceptive activity in Sprague-Dawley rat chronic constriction model assessed as reduction in Von Frey filament-induced mechanical allodynia in contralateral hind paw at 2 umol/kg, iv administered as bolus injection; assay type: functional, organism-based
Rattus norvegicus [24] = assay: Antinociceptive activity in Sprague-Dawley rat chronic constriction model assessed as reduction in Von Frey filament-induced mechanical allodynia in ipsilateral hind paw at 2 umol/kg, iv administered as bolus injection 5 mins post-naloxone coadministration; assay type: functional, organism-based; method in brief: as §4
Rattus norvegicus [25] = assay: Antinociceptive activity in Sprague-Dawley rat chronic constriction injury model assessed as reduction in Von Frey filament-induced mechanical allodynia in ipsilateral hind paw at 8 umol/kg, po; assay type: functional, organism-based

## NC(=O)[C@H](Cc1ccccc1)NC(=O)[C@H](Cc1c[nH]c2ccccc12)NC(=O)[C@@H]1CCCN1C(=O)[C@@H](N)Cc1ccc(O)cc1 [ENDOMORPHIN-1]
[1]
  Papp at 200 µM: 0.11 ×10⁻⁶ cm/s
Rattus norvegicus [2]
  Activity: inactive
Plasma
  Cp: BLD

## NC(=O)[C@H](Cc1ccccc1)NC(=O)[C@H](Cc1c[nH]c2ccccc12)NC(=O)[C@@H]1CCCN1C(=O)[C@H](Cc1ccc(O)cc1)NC(=O)CCC(=O)N[C@@H]1O[C@H](CO)[C@@H](O[C@@H]2O[C@H](CO)[C@H](O)[C@H](O)[C@H]2O)[C@H](O)[C@H]1O
[3]
  half-life at 1 mg/ml: 57.3 min
Rattus norvegicus [4]
  Activity: Active
Rattus norvegicus [5]
  Activity: Dose-dependent effect
  ED50: 19.6 µmol/kg
[1]
  Papp at 200 µM: 76 ×10⁻⁶ cm/s
[6]
  Ratio Ki: 105
Rattus norvegicus [7]
  Activity: inactive
Caco-2 [8]
  permeability: impermeable
Rattus norvegicus [9]
  Activity: inactive
Caco-2 [10]
  permeability: permeable
[11]
  Ratio Ki: 319
Rattus norvegicus [12]
  Activity: Active
Mu-type opioid receptor [13]
  IC50: 590 nM
Rattus norvegicus [14]
  Activity: 58.5%
Rattus norvegicus [15]
  ED50: 8.3 µmol/kg
Caco-2 [16]
  permeability: impermeable
Rattus norvegicus [17]
  Activity: Active
Rattus norvegicus [18]
  Activity: Non-toxic
Rattus norvegicus [19]
  Activity: Active
[20]
  Ki: 4750 nM
Mu-type opioid receptor [21]
  Ki: 14.9 nM
Rattus norvegicus [22]
  Activity: inactive

## CN1CC[C@]23c4c5ccc(O)c4O[C@H]2[C@@H](O)C=C[C@H]3[C@H]1C5 [MORPHINE]
Rattus norvegicus [5]
  ED50: 20.7 µmol/kg
Rattus norvegicus [15]
  ED50: 2.6 µmol/kg
Rattus norvegicus [23]
  Activity: Active
Rattus norvegicus [22]
  Activity: Active
Rattus norvegicus [24]
  Activity: inactive
Rattus norvegicus [25]
  Activity: Active

## CC(C)NCC(O)COc1cccc2ccccc12 (configuration not stated) [PROPRANOLOL]
[1]
  Papp at 200 µM: 150 ×10⁻⁶ cm/s
